Test results taken from ChEMBL document CHEMBL4725393, “Prodrug Strategies to Improve the Solubility of the HCV NS5A Inhibitor Pibrentasvir (ABT-530)” (J Med Chem, 2020).
In brackets after ≈: the same amount, converted by molar mass.

Key:
[1] = Equilibrium solubility of compound at pH 7.4 incubated for 24 to 48 hrs by HPLC analysis; assay type: physicochemical; conditions: buffer, time 24-48 hrs
Summary of the method: (§1)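 For equilibrium solubility, excess solid was added to 3–4 mL of medium, in triplicate. Suspension pH was read after equilibration. Solids were removed by centrifugation at 4000 rpm at 25 °C, and the supernatant was passed through a 0.45 µm filter, discarding the first 2 mL. The filtrate was quantified by HPLC against standard curves.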

[2] = Stability of compound at pH 7.4 assessed as prodrug remaining level at 125 ug/ml incubated for 24 hrs by HPLC analysis; assay type: physicochemical; conditions: buffer, pH 7.4, 24 h, at 125 µg/mL
Summary of the method: (§2)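 A DMSO stock of about 1.25 mg/mL was diluted into 0.1 N HCl (pH 1) or 50 mM phosphate buffer (pH 7.4), giving final concentrations of ~125 µg/mL prodrug and 10% DMSO. The solution was filtered and held at 37 °C in the HPLC autosampler, with injections at several times over 24 h. Percent remaining was calculated from prodrug peak area relative to t0.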

[3] = Cmax in CD1 mouse assessed as pibrentasvir1 level at 6 mg/kg, po measured up to 24 hrs; assay type: ADME, organism-based; design: route oral, dose 6 mg/kg, time <=24; conditions: in vivo
Summary of the method: (§3)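 CD-1 mice with free access to food and water received an oral gavage of prodrug or PIB at 10 mL/kg in 0.2% HPMC. The dose was adjusted for prodrug MW to equal 6 mg/kg PIB. K2EDTA blood was drawn at 0.25, 0.5, 1, 3, 6, 9, 12 and 24 h. Plasma was spun at 3200 x g for 5 min at ~4°C and stored below -15°C. PIB and prodrug were measured; AUC in ng·h/mL, Cmax in ng/mL.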

[4] = AUC in CD1 mouse assessed as pibrentasvir1 level at 6 mg/kg, po measured up to 24 hrs; assay type: ADME, organism-based; design: route oral, dose 6 mg/kg, time <=24; conditions: in vivo; summary of the method: as §3
[5] = Stability of compound at pH 1 assessed as prodrug remaining level at 125 ug/ml incubated for 24 hrs by HPLC analysis; assay type: physicochemical; conditions: buffer, pH 1, 24 h, at 125 µg/mL; summary of the method: as §2
[6] = Solubility in FeSSIF at pH 5; assay type: physicochemical; summary of the method: as §1
[7] = Equilibrium solubility of compound at pH 1 incubated for 24 to 48 hrs by HPLC analysis; assay type: physicochemical; conditions: buffer, time 24-48 hrs; summary of the method: as §1
[8] = AUC in beagle dog assessed as pibrentasvir1 level at 40 mg, po measured up to 24 hrs; assay type: ADME, organism-based, Canis lupus familiaris; design: route oral, dose 40 mg, time <=24; conditions: in vivo
Summary of the method: (§4)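 The dose equalled 40 mg PIB after adjustment for prodrug MW. Food was returned at 12 h. K2EDTA plasma was sampled at 0.25–24 h. Cmax is in ng/mL and AUC in ng·h/mL.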

[9] = AUC in CD1 mouse assessed as pibrentasvir1 level at 3 mg/kg, po measured up to 24 hrs; assay type: ADME, organism-based; design: route oral, dose 3 mg/kg, time <=24; conditions: in vivo
Summary of the method: (§5)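 CD-1 mice, fed ad libitum, were dosed orally at a prodrug-MW-adjusted dose equal to 3 mg/kg PIB, as a solution or suspension. Serial K2EDTA blood samples were taken from 0.25 to 24 h. Plasma was separated by centrifugation and kept frozen. PIB and prodrug levels were reported as Cmax (ng/mL) and AUC (ng·h/mL).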

[10] = Cmax in CD1 mouse assessed as pibrentasvir1 level at 3 mg/kg, po measured up to 24 hrs; assay type: ADME, organism-based; design: route oral, dose 3 mg/kg, time <=24; conditions: in vivo; summary of the method: as §5
[11] = Cmax in beagle dog assessed as pibrentasvir1 level at 40 mg, po measured up to 24 hrs; assay type: ADME, organism-based, Canis lupus familiaris; design: route oral, dose 40 mg, time <=24; conditions: in vivo; summary of the method: as §4
[12] = Half life of compound at pH 7.4 at 125 ug/ml at 37 degC by HPLC analysis; assay type: physicochemical; conditions: dose 125 µg/ml

Compound	solubility thermodynamic [1]	Stabilty [2]	Cmax [3]	AUC [4]	Stabilty [5]	solubility [6]	solubility thermodynamic [7]	AUC [8]	AUC [9]	Cmax [10]	Cmax [11]	half-life at 125 ug/ml [12]
COC(=O)N[C@H](C(=O)N1CCC[C@H]1c1nc2cc(F)c([C@H]3CC[C@H](c4cc5c(cc4F)nc([C@@H]4CCCN4C(=O)[C@@H](NC(=O)OC)[C@@H](C)OC)n5COC(=O)CCCOP(=O)(O)O)N3c3cc(F)c(N4CCC(c5ccc(F)cc5)CC4)c(F)c3)cc2[nH]1)[C@@H](C)OC	874 µg/mL (≈ 668 µM)	80%	784 ng/mL	12600 ng·h/mL	76%	> 1000 µg/mL	609 µg/mL (≈ 465 µM)					
COC(=O)N[C@H](C(=O)N1CCC[C@H]1c1nc2cc([C@H]3CC[C@H](c4cc5c(cc4F)nc([C@@H]4CCCN4C(=O)[C@@H](NC(=O)OC)[C@@H](C)OC)n5COP(=O)(O)O)N3c3cc(F)c(N4CCC(c5ccc(F)cc5)CC4)c(F)c3)c(F)cc2n1COP(=O)(O)O)[C@@H](C)OC	> 1000 µg/mL						> 1000 µg/mL	2580 ng·h/mL	477 ng·h/mL	28 ng/mL	275 ng/mL	
COC(=O)N[C@H](C(=O)N1CCC[C@H]1c1nc2cc(F)c([C@H]3CC[C@H](c4cc5c(cc4F)nc([C@@H]4CCCN4C(=O)[C@@H](NC(=O)OC)[C@@H](C)OC)n5COP(=O)(O)O)N3c3cc(F)c(N4CCC(c5ccc(F)cc5)CC4)c(F)c3)cc2n1COP(=O)(O)O)[C@@H](C)OC	> 1000 µg/mL						567 µg/mL (≈ 425 µM)	611 ng·h/mL	353 ng·h/mL	20 ng/mL	66 ng/mL	
COC(=O)N[C@H](C(=O)N1CCC[C@H]1c1nc2cc(F)c([C@H]3CC[C@H](c4cc5nc([C@@H]6CCCN6C(=O)[C@@H](NC(=O)OC)[C@@H](C)OC)n(COC(=O)Cc6ccccc6OP(=O)(O)O)c5cc4F)N3c3cc(F)c(N4CCC(c5ccc(F)cc5)CC4)c(F)c3)cc2[nH]1)[C@@H](C)OC	< 0.2 µg/mL	28%	584 ng/mL	9560 ng·h/mL	15%	> 1000 µg/mL	2 µg/mL (≈ 1.47 µM)	2940 ng·h/mL			288 ng/mL	
COC(=O)N[C@H](C(=O)N1CCC[C@H]1c1nc2cc(F)c([C@H]3CC[C@H](c4cc5c(cc4F)nc([C@@H]4CCCN4C(=O)[C@@H](NC(=O)OC)[C@@H](C)OC)n5COC(=O)c4cccc(OP(=O)(O)O)c4)N3c3cc(F)c(N4CCC(c5ccc(F)cc5)CC4)c(F)c3)cc2[nH]1)[C@@H](C)OC	> 1000 µg/mL	100%	46 ng/mL	819 ng·h/mL	91%		> 1000 µg/mL					
COC(=O)N[C@H](C(=O)N1CCC[C@H]1c1nc2cc(F)c([C@H]3CC[C@H](c4cc5nc([C@@H]6CCCN6C(=O)[C@@H](NC(=O)OC)[C@@H](C)OC)n(COC(=O)N(C)c6ncccc6COP(=O)(O)O)c5cc4F)N3c3cc(F)c(N4CCC(c5ccc(F)cc5)CC4)c(F)c3)cc2[nH]1)[C@@H](C)OC	> 1000 µg/mL	92%	380 ng/mL	6490 ng·h/mL	92%	> 1000 µg/mL	> 1000 µg/mL	3020 ng·h/mL			297 ng/mL	
COC(=O)N[C@H](C(=O)N1CCC[C@H]1c1nc2cc(F)c([C@H]3CC[C@H](c4cc5nc([C@@H]6CCCN6C(=O)[C@@H](NC(=O)OC)[C@@H](C)OC)n(COC(=O)CCCOP(=O)(O)O)c5cc4F)N3c3cc(F)c(N4CCC(c5ccc(F)cc5)CC4)c(F)c3)cc2[nH]1)[C@@H](C)OC	49 µg/mL (≈ 37.4 µM)	76%	336 ng/mL	5570 ng·h/mL	82%	> 1000 µg/mL	146 µg/mL (≈ 112 µM)	4510 ng·h/mL			462 ng/mL	
COC(=O)N[C@H](C(=O)N1CCC[C@H]1c1nc2cc(F)c([C@H]3CC[C@H](c4cc5nc([C@@H]6CCCN6C(=O)[C@@H](NC(=O)OC)[C@@H](C)OC)n(COC(=O)c6cccc(OP(=O)(O)O)c6)c5cc4F)N3c3cc(F)c(N4CCC(c5ccc(F)cc5)CC4)c(F)c3)cc2[nH]1)[C@@H](C)OC	827 µg/mL (≈ 616 µM)	100%	96 ng/mL	1510 ng·h/mL	96%	> 1000 µg/mL	397 µg/mL (≈ 296 µM)					
COC(=O)N[C@H](C(=O)N1CCC[C@H]1c1nc2cc(F)c([C@H]3CC[C@H](c4cc5c(cc4F)nc([C@@H]4CCCN4C(=O)[C@@H](NC(=O)OC)[C@@H](C)OC)n5COC(=O)[C@@H](NC(=O)OCOP(=O)(O)O)C(C)C)N3c3cc(F)c(N4CCC(c5ccc(F)cc5)CC4)c(F)c3)cc2[nH]1)[C@@H](C)OC	> 1000 µg/mL	28%	513 ng/mL	8930 ng·h/mL	95%	> 1000 µg/mL	271 µg/mL (≈ 194 µM)					< 24 h
COC(=O)N[C@H](C(=O)N1CCC[C@H]1c1nc2cc(F)c([C@H]3CC[C@H](c4cc5nc([C@@H]6CCCN6C(=O)[C@@H](NC(=O)OC)[C@@H](C)OC)n(COC(=O)c6ccccc6COP(=O)(O)O)c5cc4F)N3c3cc(F)c(N4CCC(c5ccc(F)cc5)CC4)c(F)c3)cc2[nH]1)[C@@H](C)OC	< 0.2 µg/mL	89%	622 ng/mL	10700 ng·h/mL	99%	> 1000 µg/mL	99 µg/mL (≈ 72.9 µM)	1150 ng·h/mL			115 ng/mL	
COC(=O)N[C@H](C(=O)N1CCC[C@H]1c1nc2cc(F)c([C@H]3CC[C@H](c4cc5c(cc4F)nc([C@@H]4CCCN4C(=O)[C@@H](NC(=O)OC)[C@@H](C)OC)n5COC(=O)c4ccccc4COP(=O)(O)O)N3c3cc(F)c(N4CCC(c5ccc(F)cc5)CC4)c(F)c3)cc2[nH]1)[C@@H](C)OC	92 µg/mL (≈ 67.8 µM)	84%	132 ng/mL	2420 ng·h/mL	98%	> 1000 µg/mL	543 µg/mL (≈ 400 µM)					
COC(=O)N[C@H](C(=O)N1CCC[C@H]1c1nc2cc(F)c([C@H]3CC[C@H](c4cc5c(cc4F)nc([C@@H]4CCCN4C(=O)[C@@H](NC(=O)OC)[C@@H](C)OC)n5COC(=O)[C@@H](N)C(C)C)N3c3cc(F)c(N4CCC(c5ccc(F)cc5)CC4)c(F)c3)cc2[nH]1)[C@@H](C)OC	< 0.2 µg/mL						> 1000 µg/mL					
COC(=O)N[C@H](C(=O)N1CCC[C@H]1c1nc2cc(F)c([C@H]3CC[C@H](c4cc5c(cc4F)nc([C@@H]4CCCN4C(=O)[C@@H](NC(=O)OC)[C@@H](C)OC)n5COC(=O)N(C)c4ncccc4COP(=O)(O)O)N3c3cc(F)c(N4CCC(c5ccc(F)cc5)CC4)c(F)c3)cc2[nH]1)[C@@H](C)OC	> 1000 µg/mL	90%	567 ng/mL	9750 ng·h/mL	92%	> 1000 µg/mL	> 1000 µg/mL					
COC(=O)N[C@H](C(=O)N1CCC[C@H]1c1nc2cc(F)c([C@H]3CC[C@H](c4cc5nc([C@@H]6CCCN6C(=O)[C@@H](NC(=O)OC)[C@@H](C)OC)n(COC(=O)[C@@H](NC(=O)OCOP(=O)(O)O)C(C)C)c5cc4F)N3c3cc(F)c(N4CCC(c5ccc(F)cc5)CC4)c(F)c3)cc2[nH]1)[C@@H](C)OC	< 0.1 µg/mL	38%	498 ng/mL	8840 ng·h/mL	95%	> 1000 µg/mL	114 µg/mL (≈ 81.6 µM)	122 ng·h/mL			16 ng/mL	
COC(=O)N[C@H](C(=O)N1CCC[C@H]1c1nc2cc([C@H]3CC[C@H](c4cc5nc([C@@H]6CCCN6C(=O)[C@@H](NC(=O)OC)[C@@H](C)OC)n(COP(=O)(O)O)c5cc4F)N3c3cc(F)c(N4CCC(c5ccc(F)cc5)CC4)c(F)c3)c(F)cc2n1COP(=O)(O)O)[C@@H](C)OC	123 µg/mL (≈ 92.1 µM)				100%		135 µg/mL (≈ 101 µM)	355 ng·h/mL	6070 ng·h/mL	396 ng/mL	40 ng/mL	
